One experiment addresses D(3) dopamine receptor (Homo sapiens, UniProt P35462). The experiment is described as follows: Displacement of [3H]spiperone from dopamine D3 receptor expressed in human HEK293 cells by liquid scintillation counter. Format: cell-based. In short, it runs like this:
(§1)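 Stably transfected HEK293 membranes, 15 µg per tube, in duplicate. Competed against [3H]spiperone with increasing compound concentrations from 1 nM. Buffer 50 mM Tris, 4 mM MgCl2, pH 7.4; 30 °C for 50 min. Unlabelled spiperone defined nonspecific binding. Stopped by rapid GF/B filtration and washing with cold 50 mM Tris/5 mM EDTA.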

Experiment [1] deals with T1, D(2) dopamine receptor (Homo sapiens, UniProt P14416). The experiment is described as follows: Displacement of [3H]spiperone from dopamine D2 receptor expressed in human HEK293 cells by liquid scintillation counter. Format: cell-based. In short, it runs like this:
as §1

Experiment [2] deals with T2, D(1A) dopamine receptor (Homo sapiens, UniProt P21728). The experiment is described as follows: Displacement of [3H]SCH23390 from dopamine D1 receptor expressed in human HEK293 cells by liquid scintillation counter. Format: cell-based. In short, it runs like this: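 Membranes from stably transfected HEK293 cells, 15 µg per tube, in duplicate. Incubated with [3H]SCH23390 and increasing compound concentrations from 1 nM. Buffer 50 mM Tris, 4 mM MgCl2, pH 7.4; 50 min at 30 °C. Nonspecific binding with unlabelled SCH23390. Reaction started by adding membranes and stopped by GF/B filtration.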
T2 sequence (P21728 whole entry): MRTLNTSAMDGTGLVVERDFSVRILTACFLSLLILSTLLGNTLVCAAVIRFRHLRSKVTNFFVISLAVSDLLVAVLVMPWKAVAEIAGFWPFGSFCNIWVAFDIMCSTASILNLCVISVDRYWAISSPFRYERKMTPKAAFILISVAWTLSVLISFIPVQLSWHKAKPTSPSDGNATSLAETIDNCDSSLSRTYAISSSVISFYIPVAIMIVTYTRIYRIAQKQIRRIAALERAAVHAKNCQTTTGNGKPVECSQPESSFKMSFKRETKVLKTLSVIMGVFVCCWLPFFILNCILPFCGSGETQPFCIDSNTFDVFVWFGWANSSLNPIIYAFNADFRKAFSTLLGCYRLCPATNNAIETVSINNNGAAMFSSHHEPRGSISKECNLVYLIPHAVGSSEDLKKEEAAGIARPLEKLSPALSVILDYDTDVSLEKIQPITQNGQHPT

The target in experiment [3] is T1, D(2) dopamine receptor. The experiment is described as follows: Displacement of [3H]spiperone from dopamine D2 receptor expressed in human HEK293 cells at 10 uM by liquid scintillation counter. Type of experiment: cell-based.
Experiment [4] has as its target T2, D(1A) dopamine receptor. The experiment is described as follows: Displacement of [3H]SCH23390 from dopamine D1 receptor expressed in human HEK293 cells at 10 uM by liquid scintillation counter. Type of experiment: cell-based.
Experiment [5] deals with 5-hydroxytryptamine receptor 2A (Homo sapiens, UniProt P28223). The experiment is described as follows: Displacement of [3H]Ketanserin from 5-HT2A receptor expressed in CHO cells by liquid scintillation counter. Format: cell-based. An outline of the steps: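 Duplicate incubations of CHO membranes (15 µg per tube) with [3H]Ketanserin and a rising compound series starting at 1 nM. Run in 50 mM Tris, 4 mM MgCl2, pH 7.4, at 30 °C for 50 min. Unlabelled ketanserin gave nonspecific binding. Bound counts retained on GF/B filters after cold-buffer washing.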
Chain of 5-hydroxytryptamine receptor 2A (P28223 whole entry): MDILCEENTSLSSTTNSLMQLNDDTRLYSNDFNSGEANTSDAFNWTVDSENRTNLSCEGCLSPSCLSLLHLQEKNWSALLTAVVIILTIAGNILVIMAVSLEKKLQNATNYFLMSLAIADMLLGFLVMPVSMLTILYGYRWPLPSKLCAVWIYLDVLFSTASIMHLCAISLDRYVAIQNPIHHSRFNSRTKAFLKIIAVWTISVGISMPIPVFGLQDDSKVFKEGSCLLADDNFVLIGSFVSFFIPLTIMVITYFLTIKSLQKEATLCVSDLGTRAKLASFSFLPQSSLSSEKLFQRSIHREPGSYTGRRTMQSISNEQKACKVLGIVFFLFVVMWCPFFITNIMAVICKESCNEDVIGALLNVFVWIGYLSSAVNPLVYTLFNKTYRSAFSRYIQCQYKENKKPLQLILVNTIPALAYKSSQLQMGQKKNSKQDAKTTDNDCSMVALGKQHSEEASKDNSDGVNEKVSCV

The target of experiment [6] is T3, 5-hydroxytryptamine receptor 1A (Homo sapiens, UniProt P08908).
T3 sequence (P08908 whole entry): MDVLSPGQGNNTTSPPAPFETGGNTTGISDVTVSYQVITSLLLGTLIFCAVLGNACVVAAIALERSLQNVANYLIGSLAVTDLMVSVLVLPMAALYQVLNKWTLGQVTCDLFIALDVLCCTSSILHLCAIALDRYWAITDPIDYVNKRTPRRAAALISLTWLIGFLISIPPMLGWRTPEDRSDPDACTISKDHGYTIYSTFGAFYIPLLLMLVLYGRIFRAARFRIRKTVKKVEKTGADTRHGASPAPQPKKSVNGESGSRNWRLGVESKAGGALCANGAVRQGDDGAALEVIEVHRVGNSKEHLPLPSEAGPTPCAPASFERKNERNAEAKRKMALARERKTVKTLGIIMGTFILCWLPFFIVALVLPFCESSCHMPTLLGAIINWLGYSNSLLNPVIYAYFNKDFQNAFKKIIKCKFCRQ
The experiment is described as follows: Displacement of [3H]8-OH-DPAT from 5-HT1A receptor expressed in CHO cells by liquid scintillation counter. Format: cell-based. An outline of the steps:
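CHO cell membrane homogenates, 15 µg per tube, in duplicate tubes. Test compound at increasing concentrations from 1 nM with 0.7 nM [3H]8-OH-DPAT. Buffer 50 mM Tris, 4 mM MgCl2, pH 7.4. Incubated 50 min at 30 °C. Nonspecific binding defined with WAY100635. Stopped by GF/B filtration and cold Tris/EDTA wash.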

Experiment [7] in a line: Selectivity ratio of Ki for 5-HT1A receptor to Ki for dopamine D3 receptor.
Experiment [8] is described as follows: Selectivity ratio of Ki for 5-HT2A receptor to Ki for 5-HT1A receptor.

The structures appear in SMILES notation.

Chain of D(3) dopamine receptor (P35462 whole entry): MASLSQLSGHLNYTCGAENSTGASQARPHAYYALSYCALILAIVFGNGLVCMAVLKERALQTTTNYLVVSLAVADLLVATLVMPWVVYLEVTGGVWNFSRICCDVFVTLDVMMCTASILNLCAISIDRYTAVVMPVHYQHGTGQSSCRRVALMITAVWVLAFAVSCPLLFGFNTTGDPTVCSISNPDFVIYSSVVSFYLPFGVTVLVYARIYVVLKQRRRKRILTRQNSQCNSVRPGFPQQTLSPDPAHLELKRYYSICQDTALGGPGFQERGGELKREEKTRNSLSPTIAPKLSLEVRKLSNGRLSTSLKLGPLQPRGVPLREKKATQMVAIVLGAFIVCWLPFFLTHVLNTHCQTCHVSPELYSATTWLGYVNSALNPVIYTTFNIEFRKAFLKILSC
T1 sequence (P14416 whole entry): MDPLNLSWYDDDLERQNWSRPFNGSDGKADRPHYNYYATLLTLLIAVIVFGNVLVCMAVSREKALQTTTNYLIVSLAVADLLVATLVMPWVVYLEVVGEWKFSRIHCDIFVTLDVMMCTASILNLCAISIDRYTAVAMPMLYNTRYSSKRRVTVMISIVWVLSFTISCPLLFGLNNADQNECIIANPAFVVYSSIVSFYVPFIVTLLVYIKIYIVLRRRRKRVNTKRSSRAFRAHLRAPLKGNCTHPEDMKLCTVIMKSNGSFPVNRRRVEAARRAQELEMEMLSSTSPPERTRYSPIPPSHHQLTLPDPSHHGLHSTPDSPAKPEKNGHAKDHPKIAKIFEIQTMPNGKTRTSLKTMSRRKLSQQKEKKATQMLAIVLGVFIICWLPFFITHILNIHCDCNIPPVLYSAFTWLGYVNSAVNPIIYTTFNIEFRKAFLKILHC

In the case of `CCCN1CCc2cccc3c2[C@H]1Cc1cccc(OCCCCN2CCN(c4ccccc4OC)CC2)c1-3`, the inhibition constant Ki came out at 23.4 nM at D(3) dopamine receptor, 141 nM on D(2) dopamine receptor [1] and 1310 nM at D(1A) dopamine receptor [2].

As to `CCCN1CCc2cccc3c2C1Cc1cccc(OCc2cn(CCCN4CCN(c5ccccc5)CC4)nn2)c1-3` (racemic), the Ki at D(3) dopamine receptor turned out to be 191 nM. In addition, the inhibition on D(2) dopamine receptor [3] was determined as 6%; at D(1A) dopamine receptor [4], 63%.

With `CCCN1CCc2cccc3c2C1Cc1cccc(OCCCCN2CCN(c4ccccc4OC)CC2)c1-3` (racemic), the Ki in [5] turned out to be 100000 nM; in experiment [6] it was 58 nM; on D(3) dopamine receptor, 19.9 nM; at D(2) dopamine receptor [1], 88 nM; at D(1A) dopamine receptor [2], 735 nM.

As to `CCCN1CCc2cccc3c2[C@H]1Cc1cccc(OCCCn2cc(CCN4CCN(c5ccccc5OC)CC4)nn2)c1-3`, the Ki at D(3) dopamine receptor amounted to 7.7 nM; at D(2) dopamine receptor [1] it was 770 nM. The inhibition on D(1A) dopamine receptor [4] worked out at 54%.

At D(3) dopamine receptor, `CCCN1CCc2cccc3c2C1Cc1cccc(OCc2cn(CCN4CCN(c5ccccc5OC)CC4)nn2)c1-3` (racemic) showed a Ki of 44 nM. For the same compound, the figures for the inhibition on D(2) dopamine receptor [3] and on D(1A) dopamine receptor [4] were 19% and 35%, respectively.

Compound `CCCN1CCc2cccc3c2C1Cc1cccc(OCCCn2cc(CCCN4CCN(c5ccccc5OC)CC4)nn2)c1-3` (racemic) registered a Ki at D(3) dopamine receptor of 8.16 nM. For the same compound, the results for the inhibition on D(2) dopamine receptor [3] and on D(1A) dopamine receptor [4] were 18% and 14%, respectively.

In the case of `CCCN1CCc2cccc3c2C1Cc1cccc(OCCCn2cc(CCCCN4CCN(c5ccccc5OC)CC4)nn2)c1-3` (racemic), the Ki came out at 8.14 nM on D(3) dopamine receptor, 206 nM on D(2) dopamine receptor [1] and 1900 nM on D(1A) dopamine receptor [2].

Consider `CCCN1CCc2cccc3c2C1Cc1cccc(OCCCn2cc(CCN4CCN(c5ccccc5OC)CC4)nn2)c1-3` (racemic), for which the Ratio in experiment [7] was 6.6; in [8], 32. Moreover, the Ki in [5] was 245 nM; in [6], 7.59 nM; on D(3) dopamine receptor, 1.14 nM; at D(2) dopamine receptor [1] it was 7380 nM. Further, the inhibition at D(1A) dopamine receptor [4] was found to be 64%.

`CCCN1CCc2cccc3c2C1Cc1cccc(OCCCNCCCO)c1-3` (racemic) gave a Ki at D(3) dopamine receptor of 4510 nM. Also, the inhibition at D(2) dopamine receptor [3] was 9%; on D(1A) dopamine receptor [4] it was 44%.

As to `CCCN1CCc2cccc3c2[C@H]1Cc1cccc(OCc2cn(CCCCN4CCN(c5ccccc5OC)CC4)nn2)c1-3`, the values for the Ki at D(3) dopamine receptor, on D(2) dopamine receptor [1] and at D(1A) dopamine receptor [2] were 9.18 nM, 616 nM and 1600 nM, respectively.

On to `CCCN1CCc2cccc3c2C1Cc1cccc(OCc2cn(CCCN4CCN(c5ncccn5)CC4)nn2)c1-3` (racemic), for which the Ki on D(3) dopamine receptor turned out to be 539 nM. In addition, the inhibition at D(2) dopamine receptor [3] turned out to be 13%; on D(1A) dopamine receptor [4], 32%.

`CCCN1CCc2cccc3c2C1Cc1cccc(OCc2cn(CCCN4CCN(c5cccc(Cl)c5Cl)CC4)nn2)c1-3` (racemic): the Ki on D(3) dopamine receptor was 35 nM; at D(1A) dopamine receptor [2], 2010 nM. The inhibition at D(2) dopamine receptor [3] was 40.5%.

Regarding `CCCN1CCc2cccc3c2[C@@H]1Cc1cccc(OCCCn2cc(CCN4CCN(c5ccccc5OC)CC4)nn2)c1-3`, the Ki on D(3) dopamine receptor turned out to be 1.82 nM; on D(2) dopamine receptor [1], 600 nM. The compound also had an inhibition at D(1A) dopamine receptor [4] of 68%.

As to `CCCN1CCc2cccc3c2C1Cc1cccc(OCc2cn(CCCN4CCN(c5ccccc5OC)CC4)nn2)c1-3` (racemic), the Ki at D(3) dopamine receptor worked out at 21 nM; on D(2) dopamine receptor [1], 1200 nM. Also, on D(1A) dopamine receptor [4], the inhibition turned out to be 67%.

With `C#CCOc1cccc2c1-c1cccc3c1C(C2)N(CCC)CC3` (racemic), the Ki at D(3) dopamine receptor stood at 2400 nM. At D(2) dopamine receptor [3], this compound displayed an inhibition of 28%.

`CCCN1CCc2cccc3c2[C@@H]1Cc1cccc(OCCCCN2CCN(c4ccccc4OC)CC2)c1-3`: the Ki at D(3) dopamine receptor was determined as 189 nM; on D(2) dopamine receptor [1], 174 nM; on D(1A) dopamine receptor [2], 1170 nM.

Take `CCCN1CCc2cccc3c2C1Cc1cccc(OCCCN(CCCN2CCN(c4ccccc4OC)CC2)S(C)(=O)=O)c1-3` (racemic): the Ki on D(3) dopamine receptor came out at 102 nM; at D(2) dopamine receptor [1], 399 nM; on D(1A) dopamine receptor [2] it was 910 nM.

`CCCN1CCc2cccc3c2[C@@H]1Cc1cccc(OCc2cn(CCCCN4CCN(c5ccccc5OC)CC4)nn2)c1-3`: the Ki worked out at 8 nM at D(3) dopamine receptor and 293 nM at D(2) dopamine receptor [1]. Also, the inhibition at D(1A) dopamine receptor [4] was found to be 66%.

Turning to `CCCN1CCc2cccc3c2C1Cc1cccc(OCCCn2cc(CN4CCN(c5ccccc5OC)CC4)nn2)c1-3` (racemic), the Ki on D(3) dopamine receptor came out at 281 nM. Besides, the inhibition on D(2) dopamine receptor [3] came out at 51%; at D(1A) dopamine receptor [4] it was 42%.

Consider `CCCN1CCc2cccc3c2C1Cc1cccc(OCc2cn(CCCCN4CCN(c5ccccc5OC)CC4)nn2)c1-3` (racemic), for which the results for the Ratio in [7] and in experiment [8] were 3.6 and 18, respectively. Also, the inhibition constant (Ki) in experiment [5] was determined as 174 nM; in experiment [6], 9.68 nM; at D(3) dopamine receptor, 2.67 nM; at D(2) dopamine receptor [1], 661 nM; at D(1A) dopamine receptor [2] it was 2700 nM.

Values taken from ChEMBL document CHEMBL1681760, “Further SAR study on 11-O-substituted aporphine analogues: identification of highly potent dopamine D3 receptor ligands” (Bioorg Med Chem, 2011).
